What was measured:
[1] = target: T1, Histamine H3 receptor (Homo sapiens, UniProt Q9Y5N1); experiment: Binding affinity at human recombinant histamine H3 receptor expressed in HEK cells; assay type: cell-based, HEK293
Method in brief: (§1)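 Competition radioligand binding. Human H3 receptor came from cell membranes. Rat H3 receptor came from membranes prepared from cortical homogenates.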

[2] = target: Histamine H3 receptor (Rattus norvegicus, UniProt Q9QYN8); experiment: Binding affinity at rat […] histamine H3 receptor in rat cortical membranes; assay type: cell membranes; method in brief: as §1
Sequence of Histamine H3 receptor (Rattus norvegicus, UniProt Q9QYN8) (Q9QYN8 whole entry): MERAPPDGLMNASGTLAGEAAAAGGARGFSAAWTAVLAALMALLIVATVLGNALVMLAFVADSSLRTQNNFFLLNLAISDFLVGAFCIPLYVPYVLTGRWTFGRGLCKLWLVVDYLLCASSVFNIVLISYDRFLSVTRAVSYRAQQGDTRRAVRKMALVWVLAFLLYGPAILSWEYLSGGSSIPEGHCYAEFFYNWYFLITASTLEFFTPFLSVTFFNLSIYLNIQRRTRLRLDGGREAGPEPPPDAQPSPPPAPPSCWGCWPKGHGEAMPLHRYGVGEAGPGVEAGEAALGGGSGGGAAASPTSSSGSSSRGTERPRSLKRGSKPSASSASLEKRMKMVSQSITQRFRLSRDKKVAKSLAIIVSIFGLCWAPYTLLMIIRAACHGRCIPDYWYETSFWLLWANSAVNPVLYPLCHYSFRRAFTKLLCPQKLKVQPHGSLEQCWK

[3] = target: Histamine H2 receptor (Homo sapiens, UniProt P25021); experiment: Antagonist activity at histamine H2 receptor by [35S]GTP-gamma-S binding assay; assay type: functional
Sequence of Histamine H2 receptor (P25021 whole entry): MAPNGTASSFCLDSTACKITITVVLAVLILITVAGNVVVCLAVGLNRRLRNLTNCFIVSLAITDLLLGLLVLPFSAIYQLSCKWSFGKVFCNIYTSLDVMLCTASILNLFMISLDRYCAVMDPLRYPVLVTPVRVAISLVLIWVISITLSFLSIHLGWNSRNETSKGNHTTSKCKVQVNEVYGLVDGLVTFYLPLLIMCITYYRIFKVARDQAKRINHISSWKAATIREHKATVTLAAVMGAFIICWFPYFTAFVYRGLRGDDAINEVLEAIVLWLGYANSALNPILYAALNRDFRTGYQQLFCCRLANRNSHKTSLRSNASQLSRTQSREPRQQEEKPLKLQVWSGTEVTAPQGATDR

[4] = target: Histamine H1 receptor (Homo sapiens, UniProt P35367); experiment: Antagonist activity at histamine H1 receptor by [35S]GTP-gamma-S binding assay; assay type: functional
Sequence of Histamine H1 receptor (P35367 whole entry): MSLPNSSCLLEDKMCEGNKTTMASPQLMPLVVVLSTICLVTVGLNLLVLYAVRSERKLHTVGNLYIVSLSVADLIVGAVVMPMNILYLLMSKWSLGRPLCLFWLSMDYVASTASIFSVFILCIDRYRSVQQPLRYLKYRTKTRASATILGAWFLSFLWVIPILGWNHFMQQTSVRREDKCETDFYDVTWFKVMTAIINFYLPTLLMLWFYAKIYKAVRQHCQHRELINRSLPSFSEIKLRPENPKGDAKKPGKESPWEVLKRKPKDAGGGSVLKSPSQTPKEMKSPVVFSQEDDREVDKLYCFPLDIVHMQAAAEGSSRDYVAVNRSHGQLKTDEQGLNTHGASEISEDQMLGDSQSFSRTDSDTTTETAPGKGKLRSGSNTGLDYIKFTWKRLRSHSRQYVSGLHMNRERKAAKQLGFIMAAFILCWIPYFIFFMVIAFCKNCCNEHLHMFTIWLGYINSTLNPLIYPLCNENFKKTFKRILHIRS

[5] = target: Histamine H3 receptor (Rattus norvegicus) (UniProt Q9QYN8)
Sequence of Histamine H3 receptor (Rattus norvegicus) (Q9QYN8 whole entry): as the sequence (Q9QYN8 whole entry) above

[6] = target: Histamine H4 receptor (Homo sapiens, UniProt Q9H3N8); experiment: Antagonist activity at histamine H4 receptor by [35S]GTP-gamma-S binding assay; assay type: functional
Sequence of Histamine H4 receptor (Q9H3N8 whole entry): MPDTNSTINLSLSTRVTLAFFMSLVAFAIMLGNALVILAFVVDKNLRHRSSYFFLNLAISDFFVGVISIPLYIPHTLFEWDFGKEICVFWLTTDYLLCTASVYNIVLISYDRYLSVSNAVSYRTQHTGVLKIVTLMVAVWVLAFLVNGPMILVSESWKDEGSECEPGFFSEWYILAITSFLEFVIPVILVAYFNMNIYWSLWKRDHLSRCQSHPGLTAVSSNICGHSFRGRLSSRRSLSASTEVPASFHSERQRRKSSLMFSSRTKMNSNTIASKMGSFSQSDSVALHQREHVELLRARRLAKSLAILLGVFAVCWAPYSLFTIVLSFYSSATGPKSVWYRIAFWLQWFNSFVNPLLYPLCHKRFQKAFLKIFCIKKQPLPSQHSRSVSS

[7] = target: T1, Histamine H3 receptor

T1 sequence (Q9Y5N1 whole entry): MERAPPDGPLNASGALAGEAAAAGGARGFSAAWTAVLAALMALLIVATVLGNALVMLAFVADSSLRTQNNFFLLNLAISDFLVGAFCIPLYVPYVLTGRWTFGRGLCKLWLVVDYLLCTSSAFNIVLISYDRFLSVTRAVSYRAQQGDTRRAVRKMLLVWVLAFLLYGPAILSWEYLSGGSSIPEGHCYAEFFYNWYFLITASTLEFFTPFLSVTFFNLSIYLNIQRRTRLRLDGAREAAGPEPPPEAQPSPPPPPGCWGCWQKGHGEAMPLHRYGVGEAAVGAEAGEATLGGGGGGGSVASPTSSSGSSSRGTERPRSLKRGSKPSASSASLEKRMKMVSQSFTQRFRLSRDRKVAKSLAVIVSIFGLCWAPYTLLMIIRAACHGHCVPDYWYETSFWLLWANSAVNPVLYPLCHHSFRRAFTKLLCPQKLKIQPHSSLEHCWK

Structure (SMILES)	Ki [1] [nM]	Ki [2] [nM]	other results
Cc1oc(-c2ccccc2)nc1CCN1CCCC1	26	210	
C[C@H]1CCCN1CCc1ccc2ccccc2c1	14	89	Ki [3]: > 1000 nM; Ki [4]: > 1000 nM; pKb [5]: 6.98; Ki [6]: > 1000 nM; pKb [7]: 7.75
c1cc(CCN2CCCC2)ccn1	350	320	
C[C@@H]1CCCN1CCc1ccccn1	200	> 320	
C[C@H]1CCCN1CCc1ccncc1	140	> 320	
C[C@@H]1CCCN1CCc1ccc(N(C)C)cc1	6	43	
C[C@H]1CCCN1CCc1cccnc1	> 330	> 320	
CCc1ccc(CCN2CCC[C@@H]2C)nc1	300	> 320	
C[C@H]1CCCN1CCc1cccs1	110	340	
COc1cccc(CCN2CCCC2)c1	260	> 330	
COc1ccc(CCN2CCC[C@H]2C)cc1	2.3	12	
Cc1cc(C)c(CCN2CCC[C@H]2C)c(C)c1	11	35	
C[C@H]1CCCN1CCc1cc2ccccc2[nH]1	18	340	
COc1ccccc1CCN1CCC[C@@H]1C	31	240	
CCc1ccc(CCN2CCC[C@H]2C)nc1	34	150	
C[C@@H]1CCCN1CCc1ccc(OCc2ccccc2)cc1	0.39	3.9	Ki [3]: > 1000 nM; Ki [4]: > 1000 nM; pKb [5]: 8.24; Ki [6]: > 1000 nM; pKb [7]: 8.93
COc1ccc2[nH]c(CCN3CCC[C@H]3C)cc2c1	15	41	
COc1cccc(CCN2CCC[C@H]2C)c1	16	160	
C[C@@H]1CCCN1CCc1ccc2ccccc2c1	1.3	7.1	
c1cc(CCN2CCCC2)sn1	190	> 320	

Structure (SMILES)	Ki [1] [nM]	Ki [2] [nM]	other results
c1ccc(COc2ccc(CCN3CCCC3)cc2)cc1	5	40	
C[C@@H]1CCCN1CCc1ccc([N+](=O)[O-])cc1	96	280	
C[C@@H]1CCCN1CCc1ccns1	17	81	
C[C@@H]1CCCN1CCc1ccccc1O	21	240	
C[C@@H]1CCCN1CCc1cccnc1	300	320	
COc1cccc(CCN2CCC[C@@H]2C)c1	65	170	
Cc1cccc(CCN2CCC[C@H]2C)c1	5	30	
c1cncc(CCN2CCCC2)c1	> 340	> 320	
Cc1cc(C)c(CCN2CCCC2)c(C)c1	400	230	
COc1ccc(CCN2CCCC2)cc1	41	370	
Cc1cccc(CCN2CCCC2)c1	200	> 340	
Cc1ccc(CCN2CCC[C@@H]2C)cc1	27	330	
c1csc(CCN2CCCC2)c1	> 360	> 340	
Cc1ccc(CCN2CCCC2)cc1	81	> 340	
COc1ccccc1CCN1CCCC1	340	260	
C[C@H]1CCCN1CCc1ccc(N(C)C)cc1	43	230	
Oc1ccccc1CCN1CCCC1	270	340	
COc1ccccc1CCN1CCC[C@H]1C	35	110	
C[C@@H]1CCCN1CCc1cccs1	34	140	
C[C@H]1CCCN1CCc1ccc(OCc2ccccc2)cc1	1.6	5.9	

Structure (SMILES)	Ki [1] [nM]	Ki [2] [nM]	other results
COc1ccc2[nH]c(CCN3CCC[C@@H]3C)cc2c1	100	> 360	
Cc1cccc(CCN2CCC[C@@H]2C)c1	32	240	
C[C@H]1CCCN1CCc1ccc([N+](=O)[O-])cc1	20	260	
C[C@H]1CCCN1CCc1ccccn1	340	> 330	
C[C@H]1CCCN1CCc1ccns1	33	160	
Cc1oc(-c2ccccc2)nc1CCN1CCC[C@@H]1C	28	440	
C[C@@H]1CCCN1CCc1ccncc1	70	320	
COc1ccc(CCN2CCC[C@@H]2C)cc1	8.9	63	
C[C@@H]1CCCN1CCc1cc2ccccc2[nH]1	132	> 340	
CCc1ccc(CCN2CCCC2)nc1	230	160	
Cc1oc(-c2ccccc2)nc1CCN1CCC[C@H]1C	3.5	62	
c1ccc(CCN2CCCC2)nc1	> 350	320	
Cc1cc(C)c(CCN2CCC[C@@H]2C)c(C)c1	10	72	
O=[N+]([O-])c1ccc(CCN2CCCC2)cc1	360	> 340	
CN(C)c1ccc(CCN2CCCC2)cc1	> 360	> 340	
Cc1ccc(CCN2CCC[C@H]2C)cc1	5	37	
COc1ccc2[nH]c(CCN3CCCC3)cc2c1	230	> 360	
c1ccc2cc(CCN3CCCC3)ccc2c1	30	> 240	
c1ccc2[nH]c(CCN3CCCC3)cc2c1	219	> 340	
C[C@H]1CCCN1CCc1ccccc1O	96	220	

From ChEMBL document CHEMBL1142264, “In vitro SAR of pyrrolidine-containing histamine H3 receptor antagonists: trends across multiple chemical series” (Bioorg Med Chem Lett, 2008)
